Measured values reported in PubChem BioAssay.
Calls of active or inactive are those of the source.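 How the source made its calls, unless noted: active means viability at or below 30% in both replicate assays; inconclusive means viability at or below 30% in just one of the two assays; inactive means the rest.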

Legend:
[1] = reduced viability of SK-BR-3 breast cancer cells – cell-based, 24 h, human, pilot screen (AID 572;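 active means viability at or below 10% of carrier control in both of two separate runs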;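 further: compound exposure lasted between 18 and 24 h rather than exactly 24 h; 100% = carrier-treated control wells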); conditions: SK-BR-3 viability, CellTiter-Glo luminescence, at 10 µM, stronger effect = lower value
[2] = HUVEC growth inhibition – cell-based, human, primary screen (AID 575); conditions: HUVEC proliferation, CellTiter-Glo luminescence, 72 h; at 10 µM; stronger effect = lower value;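 further: 100% = median of untreated cell wells with 0.1% DMSO on each plate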
Method in brief: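 Material: primary human umbilical vein endothelial cells / Schedule: 72 h exposure, 37 °C, 5% CO2, 30 min RT equilibration / Signal: ATP-based CellTiter-Glo luminescent read / Read-out basis: percent of median DMSO-control luminescence / Control set: 32 DMSO-only cell-control wells (high), 32 MePR drug-control wells (low) per plate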

[3] = H69AR cell proliferation blockers – human, duplicate replicates, primary screen (AID 580;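 active means viability at or under a set limit in both replicates, limit being median viability minus 3 SD, cut at about 48% in these data, passing the limit was not always enough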;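 further: 100% = mean luminescence of untreated wells and 0% = no signal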); conditions: H69AR lung tumor cells viability, ATP luminescence, 72 h; at 10 µM; stronger effect = lower value
[4] = yeast transport mutant growth inhibition pilot in 384-well plates, post-Golgi transport modulator project (AID 636; in the data active means inhibition above about 31%); conditions: absorbance 615 nm, about 18 h, stronger effect = higher value
[5] = growth suppression of yeast trafficking mutant, preliminary HTS, modulators of trafficking downstream of Golgi apparatus project, 1536-format plate, OD 615 nm (AID 637; in the data active means inhibition above about 30%); conditions: yeast transport mutant growth, absorbance 615 nm, 18 h; stronger effect = higher value
[6] = MRP1 drug-resistance reversers in H69AR cells – cell-based, doxorubicin co-treatment, pilot screen (AID 601;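 active means viability loss from added drug above about 55%, and viability with drug at most 40%, in both replicates, limit read from the data, passing the limit was not always enough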); conditions: CellTiter-Glo, 72 h, at 10 µM; for differential viability (reversal): stronger effect = higher value
[7] = H69AR cells + 2 uM doxorubicin, measured here: viability with 2 uM doxorubicin, stronger effect = lower value
[8] = H69AR cells, compound alone cytotoxicity

| Structure (SMILES) | viability [1] | viability [2] | viability [3] | inhibition [4] | inhibition [5] | differential viability (reversal) ([6]; H69AR cells + 2 uM doxorubicin) | viability [6, 7] | viability [6, 8] |
| --- | --- | --- | --- | --- | --- | --- | --- | --- |
| CCCNC(=O)c1cc(-c2ccco2)on1 | 77% (inactive) | 88.3% (inactive) | 97.4% (inactive) | -1.87% (inactive) | 2.73% (inactive) |  |  |  |
| CCCCCCCCCCCCCCCC(O)C(N)CO (stereo not drawn) | 60% (inactive) | 2.65% (active) |  |  |  | -0.02% (inactive) | 1.44% | 1.42% |
| O=C(CSc1ccc(-c2ccccc2)nn1)N1CCOCC1 | 94% (inactive) | 105% (inactive) | 95.2% (inactive) | -6.44% (inactive) | -4.73% (inactive) | 13.2% (inactive) | 82% | 95.2% |
| OCCNC1=NCCN1 | 54% (inactive) | 99.5% (inactive) | 96.8% (inactive) | -7.4% (inactive) | -0.55% (inactive) | 6.17% (inactive) | 90.7% | 96.8% |
| Cn1c2c(c(=O)n(C)c1=O)C(NC(=O)C(C)(C)C)(C(F)(F)F)C(=O)N2 (stereo not drawn) | 105% (inactive) | 98.7% (inactive) | 90.3% (inactive) | -6.62% (inactive) | -1.82% (inactive) | 9.01% (inactive) | 81.3% | 90.3% |
| O=C(Cn1c(=O)oc2ccccc21)Nc1ccc(S(=O)(=O)N2CCCCC2)cc1 | 106% (inactive) | 89.2% (inactive) |  | 1.92% (inactive) | -2.58% (inactive) | 5.17% (inactive) | 59.9% | 65.1% |
| C1CCC(C(CC2CCCCN2)C2CCCCC2)CC1 (stereo not drawn) | 2% (active) | 2.58% (active) |  |  |  | 0.29% (inactive) | 1.26% | 1.55% |
| Cc1cc(=O)c2n(Cc3ccccc3Cl)nc[n+]2[nH]1 | 115% (inactive) | 100% (inactive) | 97.1% (inactive) | -4.4% (inactive) | 0% (inactive) | 8.77% (inactive) | 88.3% | 97.1% |
| N#Cc1cc2c(nc1SCC(=O)Nc1sc3c(c1C#N)CCC3)CCCCC2 | 82% (inactive) | 79.5% (inactive) |  | -7.84% (inactive) | -8.91% (inactive) | -16.5% (inactive) | 57.4% | 40.9% |
| Cc1ccc2nc(C3CCN(CC(=O)N4CCCCCC4)CC3)[nH]c2c1 | 84% (inactive) | 108% (inactive) | 96.3% (inactive) | -1.1% (inactive) | 0.73% (inactive) | -10.6% (inactive) | 107% | 96.3% |
| CC1(C)Cc2c(C#N)c(SCCC#N)nc(N3CCOCC3)c2CS1 | 83% (inactive) | 86.6% (inactive) | 84.2% (inactive) | -3.42% (inactive) | -4.84% (inactive) |  |  |  |
| Nc1ccc(S(=O)(=O)Nc2ccccn2)cc1 | 143% (inactive) | 102% (inactive) | 91.3% (inactive) | 0.78% (inactive) | -1.17% (inactive) | 10.3% (inactive) | 81% | 91.3% |
| CN(C)c1ccc(O)c2c1CC1CC3[C@@H](N(C)C)C(=O)C(C(N)=O)=C(O)[C@]3(O)C(=O)C1=C2O (stereo partly drawn) | 92% (inactive) | 92.6% (inactive) |  | 2.73% (inactive) | 29.7% (inactive) | -6.56% (inactive) | 39.2% | 32.7% |
| COc1ccc(-c2ccc(-c3noc(-c4cccs4)n3)c(OC)n2)cc1 | 77% (inactive) | 98.8% (inactive) |  | -7.43% (inactive) | -8.73% (inactive) | -5.54% (inactive) | 70.1% | 64.6% |
| CCCNC(=O)N1CCN(S(=O)(=O)c2ccc(C)c(C)c2)CC1 | 85% (inactive) | 112% (inactive) | 95% (inactive) | 3.42% (inactive) | 0% (inactive) | -0.65% (inactive) | 95.7% | 95% |
| CCOC(=O)Nc1ccc2c(c1)N(C(=O)CCN1CCOCC1)c1ccccc1S2 | 78% (inactive) | 97% (inactive) |  | -5.07% (inactive) | -2.55% (inactive) | -11.3% (inactive) | 76% | 64.7% |
| CC(=O)c1ccc(-n2nnnc2SCC(=O)N2CCc3ccccc3C2)cc1 | 94% (inactive) | 106% (inactive) | 88.9% (inactive) | -6.3% (inactive) | -14.7% (inactive) | -12.1% (inactive) | 101% | 88.9% |
| O=C(C1CCCCC1)N1CCC(c2nc3c(nnn3Cc3ccccc3Cl)c(=O)[nH]2)CC1 | 90% (inactive) | 83.6% (inactive) | 73.9% (inactive) | -3.24% (inactive) | -9.27% (inactive) |  |  |  |
| CN(C)CCCN1c2ccccc2Sc2ccc(C(F)(F)F)cc21 | 4.5% (active) | 56.8% (inactive) |  |  |  | -39.3% (inactive) | 51% | 11.7% |

| Structure (SMILES) | viability [1] | viability [2] | viability [3] | inhibition [4] | inhibition [5] | differential viability (reversal) ([6]; H69AR cells + 2 uM doxorubicin) | viability [6, 7] | viability [6, 8] |
| --- | --- | --- | --- | --- | --- | --- | --- | --- |
| O=C(CCCOc1ccccc1)N1CCN(c2ccccn2)CC1 | 99% (inactive) | 97.7% (inactive) | 104% (inactive) | -0.39% (inactive) | -5.74% (inactive) | 5.88% (inactive) | 97.8% | 104% |
| CCN(CC)c1ccc2c(c1)CCCN2 | 86.5% (inactive) | 95.9% (inactive) |  | -4.21% (inactive) | 1.64% (inactive) | -13.2% (inactive) | 56.6% | 43.4% |
| COc1cc2cc(C(c3nnnn3C3CCCC3)N3CCCCCC3)c(=O)[nH]c2cc1OC (stereo not drawn) | 114% (inactive) | 92.3% (inactive) |  | -3.87% (inactive) | -2.91% (inactive) | -0.62% (inactive) | 59.7% | 59.1% |
| Cc1[nH]nc2c1C1(C(=O)N(Cc3ccc(Cl)cc3)c3ccccc31)C(C#N)=C(N)O2 (stereo not drawn) | 94% (inactive) | 90% (inactive) |  | -4.32% (inactive) | 0.18% (inactive) | -39.8% (inactive) | 92% | 52.2% |
| CC[C@]1(O)CC2CN(CCc3c([nH]c4ccccc34)[C@@](C(=O)OC)(c3cc4c(cc3OC)N(C=O)[C@H]3[C@@](O)(C(=O)OC)[C@H](OC(C)=O)[C@]5(CC)C=CCN6CC[C@]43[C@@H]65)C2)C1 (stereo partly drawn) | 104% (inactive) | 34.6% (inactive) |  | -0.91% (inactive) | -3.67% (inactive) | -27% (inactive) | 53.5% | 26.5% |
| N#Cc1c(N2CCCC2)nc(N)c2c(N)nc(N3CCCC3)cc12 | 82% (inactive) | 68.2% (inactive) |  | -0.13% (inactive) | -2.3% (inactive) | -29% (inactive) | 75.2% | 46.3% |
| O=C(Nc1cccc(-c2nnc(-c3ccccc3)o2)c1)C1CCCCC1 | 88% (inactive) | 82.8% (inactive) |  | -8.49% (inactive) | 3.55% (inactive) | 0.7% (inactive) | 53.3% | 54% |
| OCCN1CCN(CCCN2c3ccccc3Sc3ccc(Cl)cc32)CC1 | 53% (inactive) | 1.56% (active) |  | -3.38% (inactive) | 47.3% (active) | -3.86% (inactive) | 5.27% | 1.41% |
| CC(C)(C)c1ccc(C(O)CCCN2CCC(C(O)(c3ccccc3)c3ccccc3)CC2)cc1 (stereo not drawn) | 91% (inactive) | 1.7% (active) |  | -1.95% (inactive) | -1% (inactive) | 0.38% (inactive) | 1.16% | 1.54% |
| CC(=O)O[C@]1(C(C)=O)CC[C@H]2[C@@H]3C=C(Cl)C4=CC(=O)CC[C@]4(C)[C@H]3CC[C@@]21C | 104% (inactive) | 93.2% (inactive) |  | -1.3% (inactive) | -2.5% (inactive) | -23.2% (inactive) | 54.4% | 31.2% |
| CC1CCN(CCc2nc3cc(NS(=O)(=O)c4ccc(F)cc4)ccc3n2C)CC1 | 89% (inactive) | 77.6% (inactive) |  | -2.33% (inactive) | 0.97% (inactive) | -3.08% (inactive) | 55.5% | 52.4% |
| C/C=C(/C(=C/C)c1ccc(O)cc1)c1ccc(O)cc1 | 123% (inactive) | 54.9% (inactive) |  | 0.65% (inactive) | 25% (inactive) | -57.5% (inactive) | 85.2% | 27.6% |
| COC(=O)C1=C(C)NC(C)=C(C(=O)OC)C1c1ccccc1[N+](=O)[O-] | 91% (inactive) | 46.7% (inactive) |  | 1.04% (inactive) | -2.67% (inactive) | 11.9% (inactive) | 2.41% | 14.3% |
| O=C(CSc1nc2cc(S(=O)(=O)N3CCOCC3)ccc2o1)NC1CCCc2ccccc21 (stereo not drawn) | 61% (inactive) | 84.7% (inactive) |  | -3.6% (inactive) | -5.82% (inactive) | -4.17% (inactive) | 74.4% | 70.2% |
| CN1CCN(CCCN2c3ccccc3Sc3ccc(C(F)(F)F)cc32)CC1 | 91% (inactive) | 2.21% (active) |  | 1.43% (inactive) | 53.8% (active) | -3.17% (inactive) | 4.2% | 1.03% |
| CCCc1[nH]nc2c1C(c1cn[nH]c1-c1ccc(F)cc1)C(C#N)=C(N)O2 (stereo not drawn) | 98.5% (inactive) | 48.3% (inactive) |  | -2.21% (inactive) | 2.95% (inactive) | -8.32% (inactive) | 53.7% | 45.4% |
| COC(=O)c1ccc(CSc2ncnc3c2nnn3-c2ccc(OC)cc2)o1 | 87.5% (inactive) | 88% (inactive) |  | -1.97% (inactive) | 6.07% (inactive) | -10.7% (inactive) | 71.6% | 60.9% |
| CN1CCN(c2ccc(Cl)cc2NC(=O)c2cccc(S(=O)(=O)N(C)C)c2)CC1 | 93% (inactive) | 71.6% (inactive) |  | -5.47% (inactive) | 1.27% (inactive) | 43.3% (inactive) | 24.6% | 67.9% |
| CC1Cc2ccccc2N1CC(=O)NC(=O)NCc1ccco1 (stereo not drawn) | 85% (inactive) | 89.6% (inactive) |  | -0.27% (inactive) | 2.36% (inactive) | -30.2% (inactive) | 70.1% | 39.9% |
